Activity calls are given as the source filed them. The calls are words filed in the database; no cut-off is given here.
Assays:
[1] = Antiproliferative activity against human MDA-Panc-28 cells assessed as reduction in cell growth incubated for 5 days by XTT assay; assay type: functional, cell-based; conditions: MDA-Panc-28, 120 h
In short: (§1)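 Solid tumour cells were seeded at 10⁵ per well in DMEM with 10% FBS and penicillin/streptomycin and allowed to attach overnight. They were then exposed to increasing compound concentrations for 5 days. Viability was read by XTT, and EC50 came from dose-response curves.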

CREB-binding protein = CREB-binding protein (Homo sapiens, UniProt Q92793); experiment: Inhibition of human CBP-HAT domain using histone H3 peptide and acetyl-coA as substrates preincubated for 10 mins followed by substrate addition and measured after 30 mins by beckman scintillation counting analysis
In short: (§2)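 Radiometric HAT assay. Enzyme at 10 nM was preincubated with graded compound for 10 min at 25 °C in 50 mM phosphate pH 7.0 with 0.01% Brij-35. Reaction started with H3 (1-21) peptide (20 μM) plus Ac-CoA (1 μM ³H-Ac-CoA + 19 μM unlabelled) and run 30 min at 25 °C. Stopped with formic acid, spotted on P81 paper, washed with NaHCO₃ and scintillation counted. IC₅₀ from sigmoidal fit, mean of ≥3 experiments.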

[2] = biological target: Histone acetyltransferase KAT2B (Homo sapiens, UniProt Q92831); experiment: Inhibition of human PCAF using histone H3 peptide and acetyl-coA as substrates preincubated for 10 mins followed by substrate addition and measured after 30 mins by beckman scintillation counting analysis; in short: as §2
MCF7 = experiment: Antiproliferative activity against human MCF7 cells assessed as reduction in cell growth incubated for 5 days by XTT assay; assay type: functional, cell-based; conditions: MCF7, 120 h; in short: as §1
MOLM-13 [3] = experiment: Antiproliferative activity against human MOLM-13 cells assessed as reduction in cell growth incubated for 5 days by XTT assay; assay type: functional, cell-based; conditions: MOLM-13, 120 h
In short: (§3)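 Blood cancer cells were plated at 10⁶ per well in RPMI-1640 with 20% FBS and penicillin/streptomycin and grown with increasing compound concentrations at 37 °C, 5% CO₂. Viability was measured by XTT, and EC50 was calculated from dose-response curves.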

[4] = biological target: T1, Histone acetyltransferase p300 (Homo sapiens, UniProt Q09472); experiment: Inhibition of human p300 HAT domain (1195 to 1673 residues) using histone H3 peptide and acetyl-coA as substrates preincubated for 10 mins followed by substrate addition and measured after 30 mins by beckman scintillation counting analysis; in short: as §2
Kasumi 1 [5] = experiment: Inhibition of histone H3 acetylation at lysine 9 residue in human Kasumi 1 cells at 5 to 10 uM incubated for 12 hrs by Western blot analysis; assay type: functional, cell-based; conditions: dose 5-10 µM
In short: (§4)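 Kasumi-1 leukemia cells (10⁶ per well) were treated 12 h with a range of compound concentrations. Total histones were extracted, and 2 μg was resolved by SDS-PAGE and transferred to PVDF. Blots were probed for H3K9ac, H3K18ac, H3K27ac and total H3, with anti-rabbit IgG secondary.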

Kasumi 1 [6] = experiment: Inhibition of histone H3 acetylation at lysine 18 residue in human Kasumi 1 cells incubated for 12 hrs by Western blot analysis; assay type: functional, cell-based; conditions: dose 5-10 µM, DDE = dose-dependent effect; in short: as §4
Kasumi 1 [7] = experiment: Inhibition of histone H3 acetylation at lysine 27 residue in human Kasumi 1 cells at 5 to 10 uM incubated for 12 hrs by Western blot analysis; assay type: functional, cell-based; conditions: dose 5-10 µM; in short: as §4
[8] = biological target: Histone acetyltransferase KAT6A (Homo sapiens, UniProt Q92794); experiment: Inhibition of human Myst3 using histone H3 peptide and acetyl-coA as substrates preincubated for 10 mins followed by substrate addition and measured after 30 mins by beckman scintillation counting analysis; in short: as §2
[9] = biological target: T1, Histone acetyltransferase p300; experiment: Inhibition of biotinylated histone H4 peptide binding to His-tagged human p300 HAT domain (1195 to 1673 residues) assessed as reduction in alpha signal incubated for 1 hr by amplified luminescent proximity homogeneous assay
In short: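 AlphaScreen binding assay in PBS with 0.5% BSA: His6-tagged p300 HAT (125 nM) on nickel chelate acceptor beads and biotinylated H4 peptide (30 nM) on streptavidin donor beads, with a dilution series of compound. After 1 h, signal was read with excitation at 680 nm and emission at 570 nm, and IC50 came from a sigmoidal dose-response fit.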

RPMI-8226 [10] = experiment: Antiproliferative activity against human RPMI-8226 cells assessed as reduction in cell growth incubated for 5 days by XTT assay; assay type: functional, cell-based; conditions: RPMI-8226, 120 h; in short: as §3
MV4-11 = experiment: Antiproliferative activity against human MV4-11 cells assessed as reduction in cell growth incubated for 5 days by XTT assay; assay type: functional, cell-based; conditions: MV4-11, 120 h; in short: as §3
PANC-1 = experiment: Antiproliferative activity against human PANC-1 cells assessed as reduction in cell growth incubated for 5 days by XTT assay; assay type: functional, cell-based; conditions: PANC-1, 120 h; in short: as §1
[11] = biological target: T1, Histone acetyltransferase p300; experiment: Inhibition of human p300 HAT domain (1195 to 1673 residues) at 10 uM using histone H3 peptide and acetyl-coA as substrates preincubated for 10 mins followed by substrate addition and measured after 30 mins by beckman scintillation counting analysis relative to control; conditions: time 40.0 min
In short: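 Single-concentration screen at 10 μM in the radiometric p300 HAT domain assay: enzyme 10 nM, pH 7.0 phosphate/Brij-35, 10 min preincubation, then H3(1-21) peptide 20 μM plus ³H/unlabelled Ac-CoA (20 μM total), 30 min at 25 °C. Filter-bound ³H-acetylated peptide was counted, and the value is given as % inhibition.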

LNCaP [12] = experiment: Antiproliferative activity against human LNCaP cells assessed as reduction in cell growth incubated for 5 days by XTT assay; assay type: functional, cell-based; conditions: 120 h; in short: as §1
PC-3 [13] = experiment: Antiproliferative activity against human PC-3 cells assessed as reduction in cell growth incubated for 5 days by XTT assay; assay type: functional, cell-based; conditions: PC-3, 120 h
MDA-MB-231 [14] = experiment: Antiproliferative activity against human MDA-MB-231 cells assessed as reduction in cell growth incubated for 5 days by XTT assay; assay type: functional, cell-based; conditions: MDA-MB-231, 120 h
MDA-MB-231 [15] = experiment: Antiproliferative activity against human MDA-MB-231 cells assessed as reduction in cell growth incubated for 3 to 5 days by CellTiter-Glo luminescent cell viability assay; assay type: functional, cell-based
MOLM-13 [16] = experiment: Antiproliferative activity against human MOLM-13 cells assessed as reduction in cell growth incubated for 3 to 5 days by CellTiter-Glo luminescent cell viability assay; assay type: functional, cell-based
RPMI-8226 [17] = experiment: Antiproliferative activity against human RPMI-8226 cells assessed as reduction in cell growth incubated for 3 to 5 days by CellTiter-Glo luminescent cell viability assay; assay type: functional, cell-based
LNCaP [18] = experiment: Antiproliferative activity against human LNCaP cells assessed as reduction in cell growth incubated for 3 to 5 days by CellTiter-Glo luminescent cell viability assay; assay type: functional, cell-based
PC-3 [19] = experiment: Antiproliferative activity against human PC-3 cells assessed as reduction in cell growth incubated for 3 to 5 days by CellTiter-Glo luminescent cell viability assay; assay type: functional, cell-based
Kasumi 1 [20] = experiment: Inhibition of histone H3 acetylation at lysine 9 residue in human Kasumi 1 cells incubated for 12 hrs by Western blot analysis; assay type: functional, cell-based; conditions: dose 5-10 µM, DDE = dose-dependent effect
In short: (§5)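 Kasumi-1 cells (10⁶ per well) exposed to a range of compound concentrations for 12 h. Total histones extracted and 2 μg protein resolved by SDS-PAGE, then transferred to PVDF. Blots probed with antibodies to H3K9Ac, H3K18Ac, H3K27Ac and total H3, with anti-rabbit IgG secondary.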

Kasumi 1 [21] = experiment: Inhibition of histone H3 acetylation at lysine 27 residue in human Kasumi 1 cells incubated for 12 hrs by Western blot analysis; assay type: functional, cell-based; conditions: dose 5-10 µM, DDE = dose-dependent effect; in short: as §5

T1 sequence (Q09472 whole entry, the tested form may be a part): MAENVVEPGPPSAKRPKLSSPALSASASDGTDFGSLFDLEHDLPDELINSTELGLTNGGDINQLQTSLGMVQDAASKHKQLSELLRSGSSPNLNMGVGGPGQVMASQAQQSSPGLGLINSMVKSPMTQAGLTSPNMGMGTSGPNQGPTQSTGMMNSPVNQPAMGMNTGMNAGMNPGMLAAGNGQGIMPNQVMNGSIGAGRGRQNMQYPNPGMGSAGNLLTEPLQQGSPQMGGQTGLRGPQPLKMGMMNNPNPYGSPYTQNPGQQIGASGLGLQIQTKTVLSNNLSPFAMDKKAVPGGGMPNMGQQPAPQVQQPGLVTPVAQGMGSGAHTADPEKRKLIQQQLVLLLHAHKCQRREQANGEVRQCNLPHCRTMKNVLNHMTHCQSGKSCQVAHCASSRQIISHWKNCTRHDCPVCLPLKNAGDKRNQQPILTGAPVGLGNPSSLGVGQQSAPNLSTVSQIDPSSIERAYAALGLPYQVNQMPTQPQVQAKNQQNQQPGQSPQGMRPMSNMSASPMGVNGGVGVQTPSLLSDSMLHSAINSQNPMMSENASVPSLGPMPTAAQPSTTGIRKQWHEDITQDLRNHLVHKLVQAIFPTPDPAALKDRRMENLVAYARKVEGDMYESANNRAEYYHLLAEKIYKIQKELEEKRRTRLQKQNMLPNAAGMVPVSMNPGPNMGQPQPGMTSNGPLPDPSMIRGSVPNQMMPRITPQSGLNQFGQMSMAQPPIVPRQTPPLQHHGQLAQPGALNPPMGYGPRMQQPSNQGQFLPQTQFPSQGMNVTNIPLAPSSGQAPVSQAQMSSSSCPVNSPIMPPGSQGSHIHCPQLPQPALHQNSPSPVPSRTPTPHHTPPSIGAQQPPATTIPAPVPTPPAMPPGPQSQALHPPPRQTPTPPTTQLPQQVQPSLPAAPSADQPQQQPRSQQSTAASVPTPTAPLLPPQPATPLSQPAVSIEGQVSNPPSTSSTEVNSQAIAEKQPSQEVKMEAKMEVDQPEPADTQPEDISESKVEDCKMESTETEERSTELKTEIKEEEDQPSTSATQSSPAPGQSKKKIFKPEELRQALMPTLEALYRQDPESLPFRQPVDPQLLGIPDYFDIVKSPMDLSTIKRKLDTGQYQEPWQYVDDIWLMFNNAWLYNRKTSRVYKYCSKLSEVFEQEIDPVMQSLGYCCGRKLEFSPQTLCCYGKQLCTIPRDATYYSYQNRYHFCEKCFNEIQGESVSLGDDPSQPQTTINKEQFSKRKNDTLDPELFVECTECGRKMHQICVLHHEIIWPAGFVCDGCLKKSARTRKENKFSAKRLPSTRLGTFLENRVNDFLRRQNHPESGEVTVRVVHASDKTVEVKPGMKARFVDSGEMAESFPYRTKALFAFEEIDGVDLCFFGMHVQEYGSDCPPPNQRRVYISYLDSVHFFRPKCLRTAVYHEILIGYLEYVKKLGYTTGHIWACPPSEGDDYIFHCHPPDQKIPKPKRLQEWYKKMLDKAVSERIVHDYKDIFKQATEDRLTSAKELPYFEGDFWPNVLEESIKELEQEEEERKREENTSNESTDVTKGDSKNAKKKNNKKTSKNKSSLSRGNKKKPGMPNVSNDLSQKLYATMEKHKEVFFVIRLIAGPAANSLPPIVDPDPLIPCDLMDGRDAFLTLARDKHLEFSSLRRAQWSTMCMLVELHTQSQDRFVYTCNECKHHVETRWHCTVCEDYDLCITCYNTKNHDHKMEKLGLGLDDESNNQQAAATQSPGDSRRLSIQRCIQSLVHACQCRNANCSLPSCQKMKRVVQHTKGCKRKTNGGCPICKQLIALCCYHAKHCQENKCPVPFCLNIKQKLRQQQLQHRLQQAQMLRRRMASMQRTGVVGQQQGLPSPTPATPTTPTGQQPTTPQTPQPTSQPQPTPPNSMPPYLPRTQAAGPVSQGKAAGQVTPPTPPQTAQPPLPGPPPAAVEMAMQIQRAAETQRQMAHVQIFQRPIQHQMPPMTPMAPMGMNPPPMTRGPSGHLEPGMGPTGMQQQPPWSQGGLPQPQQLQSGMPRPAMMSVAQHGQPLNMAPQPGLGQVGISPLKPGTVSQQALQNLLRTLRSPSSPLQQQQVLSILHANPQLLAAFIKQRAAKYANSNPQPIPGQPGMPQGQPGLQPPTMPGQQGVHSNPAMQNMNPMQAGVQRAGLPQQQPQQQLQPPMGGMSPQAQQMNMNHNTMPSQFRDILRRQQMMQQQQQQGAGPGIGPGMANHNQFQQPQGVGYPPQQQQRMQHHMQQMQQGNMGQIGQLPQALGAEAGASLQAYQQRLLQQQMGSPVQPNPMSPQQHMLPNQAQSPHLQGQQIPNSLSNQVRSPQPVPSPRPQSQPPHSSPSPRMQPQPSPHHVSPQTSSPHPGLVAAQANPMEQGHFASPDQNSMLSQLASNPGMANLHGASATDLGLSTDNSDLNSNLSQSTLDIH
Histone acetyltransferase KAT6A, sequence (Q92794 whole entry, the tested form may be a part): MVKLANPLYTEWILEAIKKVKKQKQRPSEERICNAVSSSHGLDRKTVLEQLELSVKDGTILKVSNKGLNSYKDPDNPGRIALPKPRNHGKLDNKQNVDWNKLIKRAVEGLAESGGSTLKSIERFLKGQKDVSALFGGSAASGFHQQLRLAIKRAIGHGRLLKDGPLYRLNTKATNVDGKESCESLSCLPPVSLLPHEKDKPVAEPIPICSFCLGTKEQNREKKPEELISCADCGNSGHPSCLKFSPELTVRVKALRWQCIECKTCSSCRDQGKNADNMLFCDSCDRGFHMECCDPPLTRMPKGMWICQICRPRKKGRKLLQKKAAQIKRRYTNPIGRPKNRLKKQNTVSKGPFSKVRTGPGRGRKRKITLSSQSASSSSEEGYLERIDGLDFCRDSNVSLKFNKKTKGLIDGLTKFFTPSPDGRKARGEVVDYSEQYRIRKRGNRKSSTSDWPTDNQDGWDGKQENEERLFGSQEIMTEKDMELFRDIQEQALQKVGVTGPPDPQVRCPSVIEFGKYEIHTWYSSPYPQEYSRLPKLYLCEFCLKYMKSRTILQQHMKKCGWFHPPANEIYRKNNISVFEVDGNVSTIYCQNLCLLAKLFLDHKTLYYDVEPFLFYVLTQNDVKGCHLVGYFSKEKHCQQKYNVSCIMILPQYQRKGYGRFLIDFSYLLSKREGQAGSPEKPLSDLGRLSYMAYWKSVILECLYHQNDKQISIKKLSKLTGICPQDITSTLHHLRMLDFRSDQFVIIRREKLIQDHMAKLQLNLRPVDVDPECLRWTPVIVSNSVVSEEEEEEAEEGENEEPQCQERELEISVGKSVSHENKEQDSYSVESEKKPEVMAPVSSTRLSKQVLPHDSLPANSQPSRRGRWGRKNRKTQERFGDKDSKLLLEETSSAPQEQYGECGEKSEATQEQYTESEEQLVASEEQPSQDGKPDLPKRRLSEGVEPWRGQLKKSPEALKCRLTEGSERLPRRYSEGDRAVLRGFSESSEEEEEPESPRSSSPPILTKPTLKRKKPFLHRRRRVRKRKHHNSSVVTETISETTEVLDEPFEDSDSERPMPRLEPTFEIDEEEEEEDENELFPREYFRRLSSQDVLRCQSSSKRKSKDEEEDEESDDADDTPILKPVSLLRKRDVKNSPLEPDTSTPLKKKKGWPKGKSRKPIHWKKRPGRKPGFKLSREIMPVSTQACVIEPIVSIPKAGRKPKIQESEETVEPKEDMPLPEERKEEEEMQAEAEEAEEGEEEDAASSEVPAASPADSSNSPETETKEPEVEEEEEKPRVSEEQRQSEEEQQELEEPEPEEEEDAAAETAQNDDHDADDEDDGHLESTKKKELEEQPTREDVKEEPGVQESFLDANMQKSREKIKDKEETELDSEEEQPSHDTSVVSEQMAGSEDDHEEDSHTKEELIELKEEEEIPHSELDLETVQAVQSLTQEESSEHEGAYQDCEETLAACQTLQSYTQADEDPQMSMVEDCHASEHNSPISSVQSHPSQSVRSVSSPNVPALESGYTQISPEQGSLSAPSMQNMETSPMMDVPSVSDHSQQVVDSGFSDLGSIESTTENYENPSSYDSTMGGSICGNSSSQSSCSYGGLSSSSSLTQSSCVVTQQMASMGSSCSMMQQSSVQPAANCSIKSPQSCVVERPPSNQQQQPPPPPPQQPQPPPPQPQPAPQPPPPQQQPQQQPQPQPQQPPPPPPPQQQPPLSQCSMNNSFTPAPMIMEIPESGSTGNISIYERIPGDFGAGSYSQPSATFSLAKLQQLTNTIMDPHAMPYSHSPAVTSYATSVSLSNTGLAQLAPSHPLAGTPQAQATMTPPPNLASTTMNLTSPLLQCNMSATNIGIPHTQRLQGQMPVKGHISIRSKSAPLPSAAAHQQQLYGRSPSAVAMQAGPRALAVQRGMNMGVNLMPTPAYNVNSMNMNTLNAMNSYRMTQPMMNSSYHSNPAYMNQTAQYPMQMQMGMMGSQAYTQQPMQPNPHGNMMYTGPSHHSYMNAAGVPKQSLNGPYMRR

| Compound | IC50 [4] [µM] | inhibition [11] [%] | further results |
| --- | --- | --- | --- |
| c1cc(-c2ccc(-c3ncc(OCC4CCNCC4)nc3-c3ccc(-c4ccoc4)cc3)cc2)co1 | 1.4 |  | EC50 [1]: 4.3 µM; IC50 (CREB-binding protein): 2.2 µM; IC50 [2]: > 100 µM; EC50 (MCF7): 5.3 µM; EC50 (MOLM-13 [3]): 3.6 µM; inhibition (Kasumi 1 [5]): Active; inhibition (Kasumi 1 [6]): Dde; inhibition (Kasumi 1 [7]): Active; IC50 [8]: > 100 µM; IC50 [9]: 7.2 µM; EC50 (RPMI-8226 [10]): 6.4 µM; EC50 (MV4-11): 8.7 µM; EC50 (PANC-1): 1.2 µM |
| CN(C)CCCOc1cnc(-c2ccc(Br)cc2)c(-c2ccc(Br)cc2)n1 | > 10 | 4.8 |  |
| CC(C)(C)c1ccc(-c2ncc(OCC3CCNCC3)nc2-c2ccc(C(C)(C)C)cc2)cc1 | 17.6 |  |  |
| Clc1ccc(-c2ncc(OCC3CCNCC3)nc2-c2ccc(Cl)cc2)cc1 | > 10 |  |  |
| O=C(O)c1cnc(-c2ccc(Br)cc2)c(-c2ccc(Br)cc2)n1 | > 10 | 30 |  |
| CNCCCCOc1cnc(-c2ccc(Br)cc2)c(-c2ccc(Br)cc2)n1 | > 10 |  |  |
| Fc1cc(-c2ncc(OCC3CCNCC3)nc2-c2ccc(Br)c(F)c2)ccc1Br | 11.8 |  |  |
| CNCCOc1cnc(-c2ccc(Br)cc2)c(-c2ccc(Br)cc2)n1 | > 10 | 19.6 |  |
| NCCCOc1cnc(-c2ccc(Br)cc2)c(-c2ccc(Br)cc2)n1 | > 10 |  | EC50 (LNCaP [12]): > 20 µM; EC50 [1]: > 20 µM; EC50 (MCF7): > 20 µM; EC50 (PC-3 [13]): > 20 µM; EC50 (MOLM-13 [3]): > 20 µM; EC50 (MDA-MB-231 [14]): > 20 µM; EC50 (RPMI-8226 [10]): > 20 µM; EC50 (MV4-11): > 20 µM; EC50 (PANC-1): > 20 µM |
| Cc1ccc(-c2ncc(OCC3CCNCC3)cc2-c2ccc(CO)cc2)cc1 | 62.6 |  |  |
| N#Cc1ccc(-c2ncc(OCC3CCNCC3)nc2-c2ccc(Br)cc2)cc1 | > 10 | 0 |  |
| c1ccc(-c2cc(OCC3CCNCC3)cnc2-c2ccccc2)cc1 | 46.3 |  |  |
| CC(=O)NCCOc1cnc(-c2ccc(Br)cc2)c(-c2ccc(Br)cc2)n1 | > 10 | 0 |  |
| CNC(=O)Nc1ccc2c(c1)CC[C@@]21OC(=O)N(CC(=O)N(Cc2ccc(F)cc2)[C@@H](C)C(F)(F)F)C1=O (single isomer, unassigned) [A-485] |  |  | EC50 (MDA-MB-231 [15]): > 10 µM; EC50 (MOLM-13 [16]): 0.35 µM; EC50 (RPMI-8226 [17]): 0.16 µM; EC50 (LNCaP [18]): 0.26 µM; EC50 (PC-3 [19]): 2.1 µM |
| NCCOc1cnc(-c2ccc(Br)cc2)c(-c2ccc(Br)cc2)n1 | > 10 | 5.4 |  |
| Brc1ccc(-c2ncc(OCC3CCNCC3)nc2-c2ccc(Br)c(Br)c2)cc1Br |  | 50 |  |

| Compound | IC50 [4] [µM] | inhibition [11] [%] | further results |
| --- | --- | --- | --- |
| N#Cc1ccc(-c2ncc(OCC3CCNCC3)nc2-c2ccc(C#N)cc2)cc1 | > 10 | 0 |  |
| Ic1ccc(-c2ncc(OCC3CCNCC3)nc2-c2ccc(I)cc2)cc1 | 7.8 |  |  |
| Brc1ccc(-c2ncc(OCC3CCNC3)nc2-c2ccc(Br)cc2)cc1 (stereo unspecified) | > 10 |  |  |
| OCc1ccc(-c2ncc(OCC3CCNCC3)nc2-c2ccc(CO)cc2)cc1 | 10 | 48.2 |  |
| c1cc(-c2ccc(-c3ncc(OCC4CCNCC4)nc3-c3ccc(-c4ccncc4)cc3)cc2)ccn1 | > 10 | 39 |  |
| N#Cc1ccc(-c2nc(OCC3CCNCC3)cnc2-c2ccc(Br)cc2)cc1 | > 10 | 21 |  |
| Brc1ccc(-c2ncc(OCC3CCNCC3)nc2-c2ccc(Br)cc2)cc1 | 5.7 | 72.5 | IC50 [9]: 27 µM |
| FC(F)(F)c1ccc(-c2ncc(OCC3CCNCC3)nc2-c2ccc(C(F)(F)F)cc2)cc1 | > 10 | 34 |  |
| COc1ccc(-c2ncc(OCC3CCNCC3)nc2-c2ccc(OC)cc2)cc1 | > 10 | 38 |  |
| c1ccc(-c2ccc(-c3ncc(OCC4CCNCC4)nc3-c3ccc(-c4ccccn4)cc3)cc2)nc1 | > 10 | 37 |  |
| NCCCCOc1cnc(-c2ccc(Br)cc2)c(-c2ccc(Br)cc2)n1 | > 10 |  |  |
| NCc1ccc(-c2ncc(OCC3CCNCC3)nc2-c2ccc(CN)cc2)cc1 | 2.8 |  | inhibition (Kasumi 1 [20]): Dde; inhibition (Kasumi 1 [21]): Dde |
| CN(C)Cc1ccc(-c2ncc(OCC3CCNCC3)nc2-c2ccc(CN(C)C)cc2)cc1 | > 10 |  |  |
| Nc1ccc(-c2ccc(-c3ncc(OCC4CCNCC4)nc3-c3ccc(-c4ccc(N)cc4)cc3)cc2)cc1 | 2.3 |  |  |
| CCc1ccc(-c2ncc(OCC3CCNCC3)nc2-c2ccc(CC)cc2)cc1 | 10 | 55 |  |
| Brc1cccc(-c2ncc(OCC3CCNCC3)nc2-c2cccc(Br)c2)c1 | 9.9 |  |  |

— ChEMBL document CHEMBL5120858, “Structure-activity relationship and antitumor activity of 1,4-pyrazine-containing inhibitors of histone acetyltransferases P300/CBP” (Eur J Med Chem, 2022)
